Experimental data published in ChEMBL document CHEMBL4622973, “Discovery of Potent Small-Molecule SIRT6 Activators: Structure-Activity Relationship and Anti-Pancreatic Ductal Adenocarcinoma Activity” (J Med Chem, 2020).
Active and inactive are the calls of the source. No cut-off for these calls is given here.

How the values were obtained:
NCI-H446 = assay: Antiproliferative activity against human NCI-H446 cells assessed as reduction in cell viability incubated for 72 hrs by MTT assay; format: functional, cell-based
Homo sapiens [1] = organism: Homo sapiens; assay: Selectivity index, ratio of IC50 for SIRT1 (unknown origin) to EC1.5 for N-terminal his-tagged human SIRT6 expressed in Escherichia coli M15 [pREP4]
Homo sapiens [2] = organism: Homo sapiens; assay: Antiproliferative activity against human OCUT-2C cells assessed as reduction in cell viability incubated for 72 hrs by MTT assay; format: functional, cell-based
MIA PaCa-2 [3] = assay: Inhibition of colony formation in human MIAPaCa2 cells incubated for 9 to 18 days by crystal violet staining based assay; format: functional, cell-based
Method in brief: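 Cells are seeded per well at the line-specific density: BXPC-3 750, PANC-1 500, AsPC-1 2200, MIAPaCa-2 500. Compound at several concentrations is added after 24 h. Incubation runs 9–18 days (BXPC-3 18 days, PANC-1 14 days). Cells are then fixed with 4% paraformaldehyde and stained with crystal violet, and colonies of more than 50 cells are counted.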

[4] = target: Protein deacetylase HDAC6 (Homo sapiens, UniProt Q9UBN7); assay: Inhibition of HDAC6 (unknown origin) by FDL assay
Protein deacetylase HDAC6, sequence (Q9UBN7 whole entry): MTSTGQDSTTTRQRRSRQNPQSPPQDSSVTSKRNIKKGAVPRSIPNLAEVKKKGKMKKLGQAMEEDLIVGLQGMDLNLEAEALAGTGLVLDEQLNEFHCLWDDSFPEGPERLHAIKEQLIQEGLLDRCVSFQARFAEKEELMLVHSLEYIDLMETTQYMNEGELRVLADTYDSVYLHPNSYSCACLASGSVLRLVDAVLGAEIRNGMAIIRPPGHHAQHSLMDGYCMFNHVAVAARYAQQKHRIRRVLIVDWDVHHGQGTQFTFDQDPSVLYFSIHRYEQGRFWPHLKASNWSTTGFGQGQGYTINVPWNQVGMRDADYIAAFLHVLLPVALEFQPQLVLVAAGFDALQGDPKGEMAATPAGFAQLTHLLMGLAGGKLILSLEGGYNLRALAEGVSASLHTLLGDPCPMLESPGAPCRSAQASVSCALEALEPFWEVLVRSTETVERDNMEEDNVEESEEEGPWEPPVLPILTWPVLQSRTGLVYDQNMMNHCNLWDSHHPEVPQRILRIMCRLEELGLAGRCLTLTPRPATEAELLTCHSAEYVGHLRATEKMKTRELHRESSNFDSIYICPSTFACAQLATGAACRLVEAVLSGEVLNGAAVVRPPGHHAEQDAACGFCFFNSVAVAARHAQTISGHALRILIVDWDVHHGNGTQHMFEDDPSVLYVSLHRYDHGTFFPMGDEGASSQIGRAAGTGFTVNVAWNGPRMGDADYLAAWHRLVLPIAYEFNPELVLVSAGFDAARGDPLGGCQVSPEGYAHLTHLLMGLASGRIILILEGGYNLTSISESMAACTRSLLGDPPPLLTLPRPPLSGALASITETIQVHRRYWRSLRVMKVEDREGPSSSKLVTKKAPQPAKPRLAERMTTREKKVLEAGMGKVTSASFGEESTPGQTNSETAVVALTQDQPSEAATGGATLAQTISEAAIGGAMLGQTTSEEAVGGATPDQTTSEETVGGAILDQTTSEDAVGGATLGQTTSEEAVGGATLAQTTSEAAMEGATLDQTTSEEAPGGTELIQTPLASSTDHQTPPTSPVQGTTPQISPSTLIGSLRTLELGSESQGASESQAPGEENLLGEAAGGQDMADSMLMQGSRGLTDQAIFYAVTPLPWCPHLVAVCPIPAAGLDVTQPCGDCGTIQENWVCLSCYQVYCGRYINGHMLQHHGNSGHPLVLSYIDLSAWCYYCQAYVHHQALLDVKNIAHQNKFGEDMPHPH
Method in brief: (§1)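 Selectivity testing by FDL assay at concentrations up to 200 µM. SIRT1-2 assays run by an outside contract provider. Values reported as IC50.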

HepG2 = assay: Antiproliferative activity against human HepG2 cells assessed as reduction in cell viability incubated for 72 hrs by MTT assay; format: functional, cell-based
Histone deacetylase 2 = Histone deacetylase 2 (Homo sapiens, UniProt Q92769); assay: Inhibition of HDAC2 (unknown origin) by FDL assay; method in brief: as §1
Histone deacetylase 2, sequence (Q92769 whole entry): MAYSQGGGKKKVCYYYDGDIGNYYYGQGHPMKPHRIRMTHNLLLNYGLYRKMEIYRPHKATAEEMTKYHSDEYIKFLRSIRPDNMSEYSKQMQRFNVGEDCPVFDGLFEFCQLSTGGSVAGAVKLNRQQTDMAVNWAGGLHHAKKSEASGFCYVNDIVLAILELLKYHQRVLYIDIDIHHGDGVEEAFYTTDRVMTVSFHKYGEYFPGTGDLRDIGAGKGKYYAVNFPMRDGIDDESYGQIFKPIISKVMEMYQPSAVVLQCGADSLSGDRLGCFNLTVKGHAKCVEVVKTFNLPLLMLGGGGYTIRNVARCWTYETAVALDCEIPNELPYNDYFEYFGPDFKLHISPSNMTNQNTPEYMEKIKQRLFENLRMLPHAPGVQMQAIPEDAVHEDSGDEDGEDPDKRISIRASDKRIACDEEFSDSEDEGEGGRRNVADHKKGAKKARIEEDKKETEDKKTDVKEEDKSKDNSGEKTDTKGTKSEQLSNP

[5] = target: T1, NAD-dependent protein deacylase sirtuin-6 (Homo sapiens, UniProt Q8N6T7); assay: In-vivo activation of SIRT6 in BALB/c nude mouse xenografted with human PANC1 cells assessed as reduction in Lin28b expression at 150 mg/kg/day, po for 30 days by IHC analysis; format: functional, organism-based; conditions: PANC-1
T1 sequence (Q8N6T7 whole entry): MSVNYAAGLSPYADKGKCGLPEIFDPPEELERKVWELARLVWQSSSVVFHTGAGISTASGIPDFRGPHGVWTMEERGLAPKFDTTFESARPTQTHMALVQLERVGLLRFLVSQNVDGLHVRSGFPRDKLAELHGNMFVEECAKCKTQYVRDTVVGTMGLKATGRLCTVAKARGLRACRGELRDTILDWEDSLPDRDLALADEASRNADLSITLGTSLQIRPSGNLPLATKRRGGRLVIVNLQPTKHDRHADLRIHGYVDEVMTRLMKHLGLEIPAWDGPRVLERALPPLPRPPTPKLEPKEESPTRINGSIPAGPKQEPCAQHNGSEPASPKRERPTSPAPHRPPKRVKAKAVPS
Method in brief: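 Female BALB/c nude mice (6–8 weeks) bearing subcutaneous PANC-1 xenografts (5×10⁶–1×10⁷ cells, right flank), randomised at 130–150 mm³ tumours; oral dosing daily for 30 days versus vehicle (n=6). Tumour tissue stained by immunohistochemistry.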

[6] = target: T1, NAD-dependent protein deacylase sirtuin-6; assay: […] in human PANC1 cells assessed as reduction in Lin28b expression levels at 25 uM incubated for 72 hrs by Western blot analysis; format: cell-based; conditions: PANC-1
Method in brief: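 Cells incubated 72 h with various compound concentrations; whole-cell RIPA lysates with protease inhibitors, BCA-normalised, separated on 12% SDS-PAGE, transferred to PVDF, blocked in 5% milk or BSA. Probed 10 h at 4 °C with antibodies to SIRT6, acetyl-H3K9/K18/K56, total H3, Lin28b, Myc, IGF2BP3, β-actin; HRP secondary, chemiluminescent detection.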

[7] = Tmax in Sprague-Dawley rat at 10 mg/kg, po after 0.083 to 24 hrs by LC-MS/MS analysis; format: ADME, organism-based; conditions: in vivo
Method in brief: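 Male Sprague-Dawley rats, 6–8 weeks old, received a single dose of 10 mg/kg p.o. or 2 mg/kg i.v. The vehicle was 5% DMSO, 10% Solutol and 85% saline at pH 7. Blood was taken by cardiac puncture at 0.083–24 h (p.o.) or 0.25–24 h (i.v.), and plasma was measured by LC-MS/MS. Values are mean ± SD, n = 3.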

PANC-1 = assay: Antiproliferative activity against human PANC1 cells at 3.3 to 10 uM incubated for 24 hrs by EdU incorporation assay; format: functional, cell-based
Method in brief: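 Cells seeded per well at 8000 (BXPC-3) or 4600 (PANC-1), then treated with a concentration series for 24 h. EdU incorporation detected with an EdU-Apollo kit, with Hoechst counterstain. EdU-positive cells counted by high-content imaging across 10 fields.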

[8] = Toxicity in BALB/c nude mouse xenografted with human PANC1 cells assessed as induction of toxicity symptoms at 100 to 150 mg/kg/day, po for 30 days; format: organism-based, PANC-1; conditions: in vivo, 720 h
Method in brief: (§2)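 Female BALB/c nude mice, 6–8 weeks old, received 5×10⁶–1×10⁷ PANC-1 cells subcutaneously in the right flank. Once tumors reached 130–150 mm³, mice were randomized (n = 6) to vehicle or 100 or 150 mg/kg/d given orally for 30 days. Body weight and toxicity were monitored against the vehicle group.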

[9] = target: T1, NAD-dependent protein deacylase sirtuin-6; assay: Activation of N-terminal his-tagged human SIRT6 expressed in Escherichia coli M15 [pREP4] assessed as increase in peptide demyristoylation incubated for 120 mins using Ac-EALPKK(Myr)-AMC substrate by FDL assay relative to control
Method in brief: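 Demyristoylation: 1 µM recombinant SIRT6 preincubated with compound for 20 min at 37 °C in 50 mM Tris-HCl pH 8.0, BSA 1 mg/mL, 1 mM DTT, with 10 µM Ac-EALPKK(Myr)-AMC. Fluorescence read. Mean ± s.d., triplicate wells, three independent experiments.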

MIA PaCa-2 [10] = assay: Antiproliferative activity against human MIAPaCa2 cells assessed as reduction in cell viability incubated for 72 hrs by MTT assay; format: functional, cell-based
Method in brief: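 PDAC cells grown in DMEM or RPMI1640 with 10% FBS and penicillin/streptomycin at 37 °C, 5% CO2. Plated in triplicate, then treated with a concentration series for 72 h. Viability read by MTT. IC50 calculated from dose-response curves.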

[11] = target: T1, NAD-dependent protein deacylase sirtuin-6; assay: Activation of N-terminal his-tagged human SIRT6 expressed in Escherichia coli M15 [pREP4] assessed as increase in peptide demyristoylation incubated for 120 mins using Ac-EALPKK(Myr)-AMC substrate by HPLC analysis
Method in brief: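 SIRT6 (10 μM) incubated with 100 μM Ac-EALPKK(Myr)-AMC, 3 mM NAD⁺ in assay buffer, with DMSO or 25 μM compound, 37 °C for 2 h. Quenched with 100 mM HCl/160 mM acetic acid at 37 °C for 30 min, centrifuged, supernatant analysed by reverse-phase C18 HPLC, water/acetonitrile with 0.1% TFA.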

Histone deacetylase 7 = Histone deacetylase 7 (Homo sapiens, UniProt Q8WUI4); assay: Inhibition of HDAC7 (unknown origin) by FDL assay; method in brief: as §1
Histone deacetylase 7, sequence (Q8WUI4 whole entry): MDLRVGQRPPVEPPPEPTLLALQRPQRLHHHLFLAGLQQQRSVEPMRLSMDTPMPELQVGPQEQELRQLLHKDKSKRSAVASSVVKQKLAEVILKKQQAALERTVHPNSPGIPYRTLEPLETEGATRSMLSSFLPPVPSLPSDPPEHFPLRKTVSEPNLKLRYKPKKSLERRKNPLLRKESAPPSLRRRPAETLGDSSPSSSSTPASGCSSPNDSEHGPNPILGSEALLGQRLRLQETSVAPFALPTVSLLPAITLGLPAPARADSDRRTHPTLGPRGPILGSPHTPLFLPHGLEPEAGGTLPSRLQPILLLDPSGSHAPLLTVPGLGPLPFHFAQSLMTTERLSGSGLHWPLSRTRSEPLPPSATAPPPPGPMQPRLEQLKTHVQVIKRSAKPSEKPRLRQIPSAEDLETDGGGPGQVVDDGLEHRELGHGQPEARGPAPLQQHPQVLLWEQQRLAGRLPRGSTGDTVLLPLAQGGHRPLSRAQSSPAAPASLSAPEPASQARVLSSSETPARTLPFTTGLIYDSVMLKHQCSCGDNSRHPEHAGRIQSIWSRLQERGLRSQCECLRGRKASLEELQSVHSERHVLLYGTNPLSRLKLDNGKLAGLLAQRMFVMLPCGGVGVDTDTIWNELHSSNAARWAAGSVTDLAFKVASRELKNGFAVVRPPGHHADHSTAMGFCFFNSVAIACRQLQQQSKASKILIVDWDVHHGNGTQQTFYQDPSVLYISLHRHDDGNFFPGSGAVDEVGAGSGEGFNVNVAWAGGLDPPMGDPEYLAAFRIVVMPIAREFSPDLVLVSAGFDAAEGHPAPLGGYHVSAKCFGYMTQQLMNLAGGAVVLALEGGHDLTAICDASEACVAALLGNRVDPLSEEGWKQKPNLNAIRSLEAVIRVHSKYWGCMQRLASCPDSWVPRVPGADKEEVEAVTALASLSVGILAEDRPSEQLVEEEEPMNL

[12] = AUC (0 to t) in Sprague-Dawley rat at 2 mg/kg, iv after 0.25 to 24 hrs by LC-MS/MS analysis; format: ADME, organism-based; conditions: in vivo
Method in brief: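 Male Sprague-Dawley rats, 6-8 weeks old. Dosing solution of 10 (PO) or 2 (IV) mg/mL in 5% DMSO, 10% Solutol and 85% saline, pH 7. Blood taken by cardiac puncture at 0.083–24 h (PO) or 0.25–24 h (IV). Plasma levels measured by LC-MS/MS. Values are mean ± SD, n = 3.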

[13] = Toxicity in BALB/c nude mouse xenografted with human PANC1 cells assessed as induction of body weight loss at 100 to 150 mg/kg/day, po for 30 days; format: organism-based, PANC-1; conditions: in vivo, 720 h; method in brief: as §2
[14] = target: NAD-dependent protein deacetylase sirtuin-2 (Homo sapiens, UniProt Q8IXJ6); assay: Inhibition of SIRT2 (unknown origin) by FDL assay; method in brief: as §1
NAD-dependent protein deacetylase sirtuin-2, sequence (Q8IXJ6 whole entry): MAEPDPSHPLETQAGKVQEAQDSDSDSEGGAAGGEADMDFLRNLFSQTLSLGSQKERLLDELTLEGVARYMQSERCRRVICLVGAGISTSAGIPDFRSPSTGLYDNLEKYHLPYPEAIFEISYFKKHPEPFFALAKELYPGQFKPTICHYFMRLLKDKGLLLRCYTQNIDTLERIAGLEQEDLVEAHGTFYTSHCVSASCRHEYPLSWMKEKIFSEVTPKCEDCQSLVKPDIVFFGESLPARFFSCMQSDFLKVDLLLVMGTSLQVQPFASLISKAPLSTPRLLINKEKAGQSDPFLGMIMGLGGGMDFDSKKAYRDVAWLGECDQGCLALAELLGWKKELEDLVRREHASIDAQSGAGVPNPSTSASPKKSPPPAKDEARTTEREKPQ

In the case of O=C(NC(c1ccccc1)c1ccccc1)c1cc(-c2cc3ccccc3o2)nc2ccccc12, the Activity (NCI-H446) is reported as “Active”, the Ratio (Homo sapiens [1]) is reported as 300 and the Activity (Homo sapiens [2]) is reported as “Active”. For the same compound, the inhibition (MIA PaCa-2 [3]) was “Dose-dependent effect”, the IC50 [4] was greater than 200 µM and the Activity (HepG2) was “Active”. The IC50 (Histone deacetylase 2) was greater than 200 µM, the Activity [5] was “Active” and the inhibition [6] was “Active”. For the same compound, the Tmax [7] was 2 h, the Activity (PANC-1) was “Active” and the Activity [8] was “Non-Toxic”. For the same compound, the EC1.5 [9] was 0.58 to 0.72 µM, the EC50 [9] was 8.91 µM and the Activity (MIA PaCa-2 [10]) was “Dose-dependent effect”. The IC50 (MIA PaCa-2 [10]; MIA PaCa-2, 72 h) was 7.1 µM, the Activity [11] was “Active” and the IC50 (Histone deacetylase 7) was greater than 200 µM. The AUCt [12] was 3326.13 ng·mL·h, the Activity [13] was “Non-Toxic” and the IC50 [14] was greater than 200 µM.
